# Activity calls are given as the source filed them. No cut-off for these calls is given here.
# Columns and labels:
# [1] = Inhibition of DNA gyrase assessed as pBR322 DNA relaxation at 5 uM
# In short: (§1)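 Relaxation without ATP: gyrase (60 nM) with supercoiled pBR322 DNA (6 nM) and drug at […] for 1 h at 37 °C; relaxation judged by gel. Ciprofloxacin, novobiocin and nalidixic acid comparators.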
# [2] = Inhibition of DNA gyrase assessed as pBR322 DNA relaxation at 1 uM; in short: as §1
# Pseudomonas aeruginosa [3] = assay: Antimicrobial activity against Pseudomonas aeruginosa at 5 ug after 24 hrs by disk diffusion method; type: functional; conditions: read-out: IZ
# In short: (§2)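 Inoculum made in 0.85% saline against McFarland standard, swabbed evenly onto nutrient agar; sterile filter-paper discs set equidistant and loaded with equal volumes of drug at varying amounts; zone of inhibition measured after 24 h at 37 °C; ciprofloxacin reference.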
# Klebsiella pneumoniae [4] = assay: Antimicrobial activity against Klebsiella pneumoniae at 5 ug after 24 hrs by disk diffusion method; type: functional; conditions: read-out: IZ; in short: as §2
# Pseudomonas aeruginosa [5] = assay: Antimicrobial activity against Pseudomonas aeruginosa at 25 ug after 24 hrs by disk diffusion method; type: functional; conditions: read-out: IZ; in short: as §2
# Salmonella typhi = assay: Antimicrobial activity against Salmonella typhi by broth microdilution assay; type: functional, Salmonella enterica subsp. enterica serovar Typhi; conditions: Salmonella enterica
# In short: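 Broth microdilution in 96-well plates following the NCCLS 1997 protocol. Final inoculum was 10^5 cfu/mL, with a control organism run alongside. Plates were incubated at 35.7 °C in air for 18–20 h. MIC is the lowest concentration with no visible growth.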
# Salmonella typhimurium [6] = assay: Antimicrobial activity against Salmonella Typhimurium at 15 ug after 24 hrs by disk diffusion method; type: functional, Salmonella enterica subsp. enterica serovar Typhimurium; conditions: Salmonella enterica, read-out: IZ; in short: as §2
# Pseudomonas aeruginosa [7] = assay: Antimicrobial activity against Pseudomonas aeruginosa at 15 ug after 24 hrs by disk diffusion method; type: functional; conditions: read-out: IZ; in short: as §2
# Pseudomonas aeruginosa [8] = assay: Antimicrobial activity against Pseudomonas aeruginosa at 20 ug after 24 hrs by disk diffusion method; type: functional; conditions: read-out: IZ; in short: as §2
# Bacillus subtilis [9] = assay: Antimicrobial activity against Bacillus subtilis at 20 ug after 24 hrs by disk diffusion method; type: functional; conditions: read-out: IZ; in short: as §2
# Salmonella typhimurium [10] = assay: Antimicrobial activity against Salmonella Typhimurium at 5 ug after 24 hrs by disk diffusion method; type: functional, Salmonella enterica subsp. enterica serovar Typhimurium; conditions: Salmonella enterica, read-out: IZ; in short: as §2
# Klebsiella pneumoniae [11] = assay: Antimicrobial activity against Klebsiella pneumoniae at 25 ug after 24 hrs by disk diffusion method; type: functional; conditions: read-out: IZ; in short: as §2
# Escherichia coli [12] = assay: Antimicrobial activity against Escherichia coli at 20 ug after 24 hrs by disk diffusion method; type: functional; conditions: read-out: IZ; in short: as §2
# Staphylococcus aureus [13] = assay: Antimicrobial activity against Staphylococcus aureus at 15 ug after 24 hrs by disk diffusion method; type: functional; conditions: read-out: IZ; in short: as §2
# Escherichia coli [14] = assay: Antimicrobial activity against Escherichia coli at 10 ug after 24 hrs by disk diffusion method; type: functional; conditions: read-out: IZ; in short: as §2
# Bacillus subtilis [15] = assay: Antimicrobial activity against Bacillus subtilis at 25 ug after 24 hrs by disk diffusion method; type: functional; conditions: read-out: IZ; in short: as §2
# Staphylococcus aureus [16] = assay: Antimicrobial activity against Staphylococcus aureus at 5 ug after 24 hrs by disk diffusion method; type: functional; conditions: read-out: IZ; in short: as §2
# Escherichia coli [17] = assay: Antimicrobial activity against Escherichia coli by broth microdilution assay; type: functional
# In short: (§3)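 Broth microdilution per NCCLS 1997 in 96-well plate; final inoculum 10^5 cfu/mL; incubated 35.7 °C in air 18–20 h; MIC read as lowest concentration with no visible growth.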
# Pseudomonas aeruginosa [18] = assay: Antimicrobial activity against Pseudomonas aeruginosa at 10 ug after 24 hrs by disk diffusion method; type: functional; conditions: read-out: IZ; in short: as §2
# Salmonella typhimurium [19] = assay: Antimicrobial activity against Salmonella Typhimurium at 25 ug after 24 hrs by disk diffusion method; type: functional, Salmonella enterica subsp. enterica serovar Typhimurium; conditions: Salmonella enterica, read-out: IZ; in short: as §2
# Klebsiella pneumoniae [20] = assay: Antimicrobial activity against Klebsiella pneumoniae at 15 ug after 24 hrs by disk diffusion method; type: functional; conditions: read-out: IZ; in short: as §2
# Staphylococcus aureus [21] = assay: Antimicrobial activity against Staphylococcus aureus at 10 ug after 24 hrs by disk diffusion method; type: functional; conditions: read-out: IZ; in short: as §2
# Salmonella typhimurium [22] = assay: Antimicrobial activity against Salmonella Typhimurium at 10 ug after 24 hrs by disk diffusion method; type: functional, Salmonella enterica subsp. enterica serovar Typhimurium; conditions: Salmonella enterica, read-out: IZ; in short: as §2
# Pseudomonas aeruginosa [23] = assay: Antimicrobial activity against Pseudomonas aeruginosa by broth microdilution assay; type: functional; in short: as §3
# Staphylococcus aureus [24] = assay: Antimicrobial activity against Staphylococcus aureus at 25 ug after 24 hrs by disk diffusion method; type: functional; conditions: read-out: IZ; in short: as §2
# Escherichia coli [25] = assay: Antimicrobial activity against Escherichia coli at 25 ug after 24 hrs by disk diffusion method; type: functional; conditions: read-out: IZ; in short: as §2
# Klebsiella pneumoniae [26] = assay: Antimicrobial activity against Klebsiella pneumoniae at 10 ug after 24 hrs by disk diffusion method; type: functional; conditions: read-out: IZ; in short: as §2
# Bacillus subtilis [27] = assay: Antimicrobial activity against Bacillus subtilis at 15 ug after 24 hrs by disk diffusion method; type: functional; conditions: read-out: IZ; in short: as §2
# Staphylococcus aureus [28] = assay: Antimicrobial activity against Staphylococcus aureus at 20 ug after 24 hrs by disk diffusion method; type: functional; conditions: read-out: IZ; in short: as §2
# Klebsiella pneumoniae [29] = assay: Antimicrobial activity against Klebsiella pneumoniae at 20 ug after 24 hrs by disk diffusion method; type: functional; conditions: read-out: IZ; in short: as §2
# Staphylococcus aureus [30] = assay: Antimicrobial activity against Staphylococcus aureus by broth microdilution assay; type: functional; in short: as §3
# Klebsiella pneumoniae [31] = assay: Antimicrobial activity against Klebsiella pneumoniae by broth microdilution assay; type: functional; in short: as §3
# Escherichia coli [32] = assay: Antimicrobial activity against Escherichia coli at 15 ug after 24 hrs by disk diffusion method; type: functional; conditions: read-out: IZ; in short: as §2
# Bacillus subtilis [33] = assay: Antimicrobial activity against Bacillus subtilis by broth microdilution assay; type: functional; in short: as §3
# Bacillus subtilis [34] = assay: Antimicrobial activity against Bacillus subtilis at 10 ug after 24 hrs by disk diffusion method; type: functional; conditions: read-out: IZ; in short: as §2
# Escherichia coli [35] = assay: Inhibition of DNA gyrase gene expression in Escherichia coli assessed as decrease in band intensity by RT-PCR amplification
# In short: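 E. coli treated with drug; total RNA from cells sampled up to 24 h; 2 µg RNA to cDNA with MMLV reverse transcriptase; gyrase gene PCR (94 °C 4 min initial denaturation, 72 °C 7 min final extension); products on agarose gel, band intensity normalized to GAPDH; untreated cells as negative control.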
# Salmonella typhimurium [36] = assay: Antimicrobial activity against Salmonella Typhimurium at 20 ug after 24 hrs by disk diffusion method; type: functional, Salmonella enterica subsp. enterica serovar Typhimurium; conditions: Salmonella enterica, read-out: IZ; in short: as §2
# [37] = Inhibition of DNA gyrase assessed as conversion of relaxed pBR322 to supercoiled form
# In short: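 Supercoiling in 15 µL reactions: gyrase assay buffer, 150 ng relaxed pBR322, 2–3 µL purified DNA gyrase, 3 h at 37 °C (E. coli); stopped with 50% glycerol/0.25% bromophenol blue; 1% agarose in 1× TBE pH 8.3, 90 V 3 h; ethidium bromide stain; supercoiled band brightness by densitometry. Ciprofloxacin comparator.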
# Escherichia coli [38] = assay: Antimicrobial activity against Escherichia coli at 5 ug after 24 hrs by disk diffusion method; type: functional; conditions: read-out: IZ; in short: as §2
smiles,measurement,setting,value
CO[C@@H]1[C@@H](OC(N)=O)[C@@H](O)[C@H](Oc2ccc3c(O)c(NC(=O)c4ccc(O)c(CC=C(C)C)c4)c(=O)oc3c2C)OC1(C)C,Activity,[1],inactive
same,Activity,[2],Active
COc1ccc2c(c1)C(c1ccccc1)[C@@H]1Cn3cccc3[C@@H]1N2 (stereo partly drawn),zone of inhibition at 5 µg/disc,Pseudomonas aeruginosa [3],24 mm
same,zone of inhibition at 5 µg/disc,Klebsiella pneumoniae [4],10 mm
same,zone of inhibition at 25 µg/disc,Pseudomonas aeruginosa [5],36 mm
same,MIC50,Salmonella typhi,0.06 µg/mL
same,MIC90,Salmonella typhi,0.15 µg/mL
same,zone of inhibition at 15 µg/disc,Salmonella typhimurium [6],18 mm
same,zone of inhibition at 15 µg/disc,Pseudomonas aeruginosa [7],28 mm
same,zone of inhibition at 20 µg/disc,Pseudomonas aeruginosa [8],34 mm
same,zone of inhibition at 20 µg/disc,Bacillus subtilis [9],10 mm
same,zone of inhibition at 5 µg/disc,Salmonella typhimurium [10],10 mm
same,zone of inhibition at 25 µg/disc,Klebsiella pneumoniae [11],26 mm
same,zone of inhibition at 20 µg/disc,Escherichia coli [12],22 mm
same,Activity,[1],inactive
same,zone of inhibition at 15 µg/disc,Staphylococcus aureus [13],26 mm
same,zone of inhibition at 10 µg/disc,Escherichia coli [14],14 mm
same,zone of inhibition at 25 µg/disc,Bacillus subtilis [15],11 mm
same,zone of inhibition at 5 µg/disc,Staphylococcus aureus [16],20 mm
same,MIC50,Escherichia coli [17],0.125 µg/mL
same,MIC90,Escherichia coli [17],0.25 µg/mL
same,zone of inhibition at 10 µg/disc,Pseudomonas aeruginosa [18],26 mm
same,zone of inhibition at 25 µg/disc,Salmonella typhimurium [19],24 mm
same,zone of inhibition at 15 µg/disc,Klebsiella pneumoniae [20],16 mm
same,zone of inhibition at 10 µg/disc,Staphylococcus aureus [21],24 mm
same,zone of inhibition at 10 µg/disc,Salmonella typhimurium [22],16 mm
same,MIC50,Pseudomonas aeruginosa [23],0.125 µg/mL
same,MIC90,Pseudomonas aeruginosa [23],1 µg/mL
same,zone of inhibition at 25 µg/disc,Staphylococcus aureus [24],36 mm
same,zone of inhibition at 25 µg/disc,Escherichia coli [25],23 mm
same,zone of inhibition at 10 µg/disc,Klebsiella pneumoniae [26],14 mm
same,zone of inhibition at 15 µg/disc,Bacillus subtilis [27],9 mm
same,zone of inhibition at 20 µg/disc,Staphylococcus aureus [28],30 mm
same,zone of inhibition at 20 µg/disc,Klebsiella pneumoniae [29],24 mm
same,MIC50,Staphylococcus aureus [30],0.5 µg/mL
same,MIC90,Staphylococcus aureus [30],0.5 µg/mL
same,MIC50,Klebsiella pneumoniae [31],0.25 µg/mL
same,MIC90,Klebsiella pneumoniae [31],2 µg/mL
same,zone of inhibition at 15 µg/disc,Escherichia coli [32],16 mm
same,MIC50,Bacillus subtilis [33],0.3 µg/mL
same,MIC90,Bacillus subtilis [33],2 µg/mL
same,zone of inhibition at 10 µg/disc,Bacillus subtilis [34],8 mm
same,Activity,Escherichia coli [35],Active
same,zone of inhibition at 20 µg/disc,Salmonella typhimurium [36],22 mm
same,Activity,[37],Active
same,zone of inhibition at 5 µg/disc,Escherichia coli [38],12 mm
O=C1c2ccccc2C(=O)C12Nc1ccc(Br)cc1[C@H]1OCCC[C@H]12,zone of inhibition at 5 µg/disc,Pseudomonas aeruginosa [3],10 mm
same,zone of inhibition at 5 µg/disc,Klebsiella pneumoniae [4],8 mm
same,zone of inhibition at 25 µg/disc,Pseudomonas aeruginosa [5],23 mm
same,MIC50,Salmonella typhi,1.64 µg/mL
same,MIC90,Salmonella typhi,2.5 µg/mL
same,zone of inhibition at 15 µg/disc,Salmonella typhimurium [6],13 mm
same,zone of inhibition at 15 µg/disc,Pseudomonas aeruginosa [7],16 mm
same,zone of inhibition at 20 µg/disc,Pseudomonas aeruginosa [8],20 mm
same,zone of inhibition at 20 µg/disc,Bacillus subtilis [9],9 mm
same,zone of inhibition at 5 µg/disc,Salmonella typhimurium [10],8 mm
same,zone of inhibition at 25 µg/disc,Klebsiella pneumoniae [11],16 mm
same,zone of inhibition at 20 µg/disc,Escherichia coli [12],12 mm
same,Activity,[1],inactive
same,zone of inhibition at 15 µg/disc,Staphylococcus aureus [13],10 mm
same,zone of inhibition at 10 µg/disc,Escherichia coli [14],9 mm
same,zone of inhibition at 25 µg/disc,Bacillus subtilis [15],10 mm
same,zone of inhibition at 5 µg/disc,Staphylococcus aureus [16],8 mm
same,MIC50,Escherichia coli [17],2 µg/mL
same,MIC90,Escherichia coli [17],4 µg/mL
same,zone of inhibition at 10 µg/disc,Pseudomonas aeruginosa [18],14 mm
same,zone of inhibition at 25 µg/disc,Salmonella typhimurium [19],16 mm
same,zone of inhibition at 15 µg/disc,Klebsiella pneumoniae [20],13 mm
same,zone of inhibition at 10 µg/disc,Staphylococcus aureus [21],9 mm
same,zone of inhibition at 10 µg/disc,Salmonella typhimurium [22],10 mm
same,MIC50,Pseudomonas aeruginosa [23],1 µg/mL
same,MIC90,Pseudomonas aeruginosa [23],8 µg/mL
same,zone of inhibition at 25 µg/disc,Staphylococcus aureus [24],14 mm
same,zone of inhibition at 25 µg/disc,Escherichia coli [25],13 mm
same,zone of inhibition at 10 µg/disc,Klebsiella pneumoniae [26],10 mm
same,zone of inhibition at 15 µg/disc,Bacillus subtilis [27],8 mm
same,zone of inhibition at 20 µg/disc,Staphylococcus aureus [28],12 mm
same,zone of inhibition at 20 µg/disc,Klebsiella pneumoniae [29],14 mm
same,MIC50,Staphylococcus aureus [30],64 µg/mL
same,MIC90,Staphylococcus aureus [30],64 µg/mL
same,MIC50,Klebsiella pneumoniae [31],0.25 µg/mL
same,MIC90,Klebsiella pneumoniae [31],4 µg/mL
same,zone of inhibition at 15 µg/disc,Escherichia coli [32],10 mm
same,MIC50,Bacillus subtilis [33],5 µg/mL
same,MIC90,Bacillus subtilis [33],5 µg/mL
same,zone of inhibition at 20 µg/disc,Salmonella typhimurium [36],14 mm
same,Activity,[37],Active
same,zone of inhibition at 5 µg/disc,Escherichia coli [38],8 mm
